VIM-2 inhibitor – inhibitors of Pseudomonas aeruginosa VIM-2 metallo-beta-lactamase. purified VIM-2, nitrocefin hydrolysis, epi-absorbance fluorescence. inhibition, % at 5.6 µM. 0.89% of 290,000 active. AID 1527;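 active = inhibition above the mean of all tested compounds plus 3 SD, cutoff set per screening run, cut at about 7.5% in these data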;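 also: red hydrolysis product quenches plate fluorescence so inhibitors raise well fluorescence; 0% = enzyme with DMSO and 100% = DMSO without enzyme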
MIN6 prolif – MIN6 beta-cell proliferation induction; 0.29% of 330,000 active; proliferation, % at 10 µM; MIN6 cells proliferation, ATPlite luminescence, 48 h; cells starved in 0.2% serum; 100% = growth in 10% serum;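 active = compounds whose signal lies at least 3.5 SD above the mean of all wells on their plate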;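 also: 0% = DMSO-treated cells in low-serum medium and 100% = 10% serum control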
PvdQ inh – blocks Pseudomonas aeruginosa PvdQ acylase activity. purified PvdQ acylase, fluorescence plate reader. 0.063% of 340,000 active. inhibition, % at 10 µM; in the data active = inhibition above about 30%, passing the limit was not always enough; inconclusive = no clear call, values can overlap the other calls;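 also: 0% = vehicle neutral wells and 100% = reference inhibitor wells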
HKDC1 inh – HKDC1 (human) hexokinase inhibition | AID 493160 | inhibition, % at 20 µM | 0.16% of 340,000 active | recombinant HKDC1, G6PDH/diaphorase resazurin coupled fluorescence;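 active = inhibition above about 35% when tested at 20 µM, limit read from the data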;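 also: plate controls were DMSO wells with enzyme for no effect and DMSO wells lacking enzyme for full effect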
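Assay system: in-house recombinant HK5 (HKDC1) enzyme. Input: HKDC1 at 5 µg/mL. Medium: Tris pH 8.0 buffer with MgCl2, Tween-20, BSA, BME. Dosing: single 20 µM dose. Schedule: 90 min reaction incubation at room temperature, dark. Signal: resazurin-to-resorufin fluorescence via G6PDH and diaphorase coupling, 525/613 nm. Controls: DMSO-enzyme wells negative, buffer-substituted wells positive.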
ATG4B inhibitor – blocks human ATG4B protease cleavage of LC3 substrate. Q9Y4P1. ATG4B cleavage of LC3-PLA2, NBD-HPC fluorescence, 1 h. inhibition, % at 8.33 µM. 0.51% of 340,000 active; in the data active = inhibition above about 40%
Target sequence (Q9Y4P1 whole entry, looked up): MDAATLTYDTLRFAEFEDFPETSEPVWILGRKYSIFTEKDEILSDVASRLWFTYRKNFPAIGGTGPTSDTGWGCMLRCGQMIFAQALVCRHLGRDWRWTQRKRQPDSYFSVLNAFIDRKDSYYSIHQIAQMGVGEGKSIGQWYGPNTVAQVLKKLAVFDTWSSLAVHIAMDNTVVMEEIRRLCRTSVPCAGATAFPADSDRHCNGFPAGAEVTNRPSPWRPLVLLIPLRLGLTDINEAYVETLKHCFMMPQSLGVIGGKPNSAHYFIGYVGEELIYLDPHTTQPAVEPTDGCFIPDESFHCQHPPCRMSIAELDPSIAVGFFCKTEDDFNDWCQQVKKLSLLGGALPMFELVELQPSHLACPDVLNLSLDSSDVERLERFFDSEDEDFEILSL
IMP-1 inh – inhibitors of Pseudomonas aeruginosa IMP-1 metallo-beta-lactamase | purified IMP-1, nitrocefin hydrolysis, epi-absorbance fluorescence | inhibition, % at 5.6 µM | 0.45% of 290,000 active | AID 1556;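 active = inhibition above the mean plus 3 SD of all compounds in the same screening run, cut at about 4.5% in these data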;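 also: 0% = IMP-1 with DMSO and 100% = DMSO wells lacking enzyme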
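Assay system: purified recombinant IMP-1 beta-lactamase. Input: IMP-1 0.2 nM before substrate addition. Buffer or medium: Zinc- and detergent-supplemented HEPES buffer, pH 7.1. Schedule: 25 °C, 15 min preincubation, 25 min reaction. Signal: Epi-absorbance fluorescence, 480 nm excitation, 530 nm emission. Evaluation: percent inhibition from optical density relative to buffer-blank wells.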
ATG4B conf – confirmation of human ATG4B inhibitors; shares compounds with ATG4B inhibitor; ATG4B protease fluorescent substrate cleavage assay; inhibition, % at 8.33 µM; 92% of 320 active; AID 504757; in the data active = inhibition above about 39%
PLA2 ctr – PLA2 (human) inhibition in ATG4B counter-screen. purified PLA2, NBD-C6-HPC fluorescence, 45 min. shares compounds with ATG4B inhibitor. inhibition, % at 8.33 µM. 66% of 1,600 active; in the data active = inhibition above about 50%
Target sequence (P04054 whole entry, looked up): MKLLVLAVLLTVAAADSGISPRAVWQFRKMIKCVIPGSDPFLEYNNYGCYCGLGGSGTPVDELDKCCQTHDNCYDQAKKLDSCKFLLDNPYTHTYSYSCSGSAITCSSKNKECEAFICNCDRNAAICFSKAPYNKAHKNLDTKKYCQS
* = called active by the depositor; ? = inconclusive; · = no result given. Rows were chosen to be rich in hits. Some 2% of all compounds tested hit in one or more screens of this group.

SMILES	VIM-2 inhibitor	MIN6 prolif	PvdQ inh	HKDC1 inh	ATG4B inhibitor	IMP-1 inh	PLA2 ctr	others
Cc1ccc(C(=O)N2CCN(S(=O)(=O)c3ccc(C)c([N+](=O)[O-])c3)C2)cc1	-3	3	-15	-13	-11	-3	·
CCN=C1S/C(=C/c2ccc(-c3ccc(F)cc3)o2)C(=O)N1CC	-2	-2	-9	4	-4	-3	·
COCCCn1c(SCC(=O)Nc2ccc(C)cc2)nc2ccccc2c1=O	-2	1	-3	10	-4	-1	·
Nc1nn(-c2ccccc2)c(N)c1N=Nc1ccc2c(c1)OCO2	-2	0	20	7	41*	1	40	ATG4B conf=76*
CC(/C=C1\SC(=S)N(c2ccc(C(=O)O)cc2)C1=O)=C\c1ccccc1	-1	-6	-10	7	52*	-2	47	ATG4B conf=44*
C=CCn1c(SCc2cc(C(C)=O)ccc2OCC)nc2ccccc2c1=O	-1	0	-11	-2	50*	-6	29	ATG4B conf=52*
CCCN1CCc2c(sc(NC(=O)c3ccc(S(=O)(=O)N(C)c4ccccc4)cc3)c2C(N)=O)C1	1	-4	-12	1	-3	0	·
Cc1c(Cl)cccc1NC(=S)NCCC(C)C	-2	-7	-4	4	64*	-1	67*
O=C(c1ccc(Cn2c(=S)[nH]c3ccccc3c2=O)cc1)N1CCN(c2ccccn2)CC1	0	-5	-11	-5	47*	-2	66*
CNc1nc(C)cc(C)c1S(=O)(=O)c1ccc(Cl)cc1	-3	-4	1	11	-2	-4	·
CN(C)CCCNCCCCNC(=O)/C=N/O	-2	2	-13	-5	6	-2	·
CC1=CN2C(=N)/C(=C/c3ccc(Sc4ccc(C)cc4)o3)C(=O)N=C2S1	-1	0	2	4	43*	-3	56*
CSC1=N/C(=C\c2ccccc2)C(=O)N1C	-3	-3	-8	-10	2	-2	·
O=C(NCc1ccc(F)cc1)Nc1cccc(Cl)c1	-3	-2	-6	-9	67*	-2	73*
O=C(c1ccccc1)c1nccc2ccccc12	-3	1	-10	8	-2	-3	·
CCC1=NN(C(=O)c2cccc([N+](=O)[O-])c2)C(O)(c2ccc(C)cc2)C1 (stereo not drawn)	-2	-2	-11	-9	54*	-3	60*
CCNc1ccc(C(=O)OCC(=O)N(Cc2ccccc2)C(C)(C)C)cc1[N+](=O)[O-]	0	-4	-7	8	43*	-3	10
CN1C(=O)C(c2nnc(Nc3cccc4ccccc34)s2)C2CC1(C)Oc1ccccc12 (stereo not drawn)	1	·	-4	-3	89*	-3	91*
O=C(Nc1ccc(OC(F)(F)F)cc1)Nc1cccc([N+](=O)[O-])c1	-1	-5	-1	25	49*	-2	58*
O=c1c2ccccc2nc(/C=C/c2ccc(O)cc2)n1CCc1ccccc1	-1	-5	-8	4	48*	-2	48	ATG4B conf=72*
CCCCNC(=O)c1cc2c(=O)n3cccc(C)c3nc2n(Cc2ccccc2)c1=N	-2	-3	-29	-11	13	-3	·
COC(=O)c1ccc(NC(=S)NC2CCc3ccccc32)cc1 (stereo not drawn)	-5	-1	-18	-3	48*	0	56*
CCOC(=O)C1=C(c2ccccc2)NC(SCC(=O)Nc2cccc(C)c2)=C(C#N)C1c1ccco1 (stereo not drawn)	-6	-6	4	9	48*	-5	55*
CCc1cccc(CC)c1-n1c(SCC(=O)N2CCc3ccccc3C2)nnc1-c1cccnc1	-3	-2	-15	-6	68*	-2	63*
O=C(Cn1nc(Cc2ccncc2)c2ccccc2c1=O)N1CCc2ccccc2C1	-2	-1	-16	9	27	-3	·
SMILES	VIM-2 inhibitor	MIN6 prolif	PvdQ inh	HKDC1 inh	ATG4B inhibitor	IMP-1 inh	PLA2 ctr	others
NS(=O)(=O)c1ccc(CCNC(=O)Cc2cccs2)cc1	-4	1	-14	4	1	-2	·
CC(C)c1ccc(NC2CCCN(C(=O)CCN3Cc4ccccc4C3=O)C2)cc1 (stereo not drawn)	0	-2	6	1	44*	-1	38	ATG4B conf=73*
Cc1c(Cl)c([N+](=O)[O-])nn1CCCC(=O)Nc1cc(Oc2ccccc2)cc([N+](=O)[O-])c1	-4	-4	-8	-6	89*	-1	88*
O=C(O)c1ccc(CN2C(=O)c3cccc4c([N+](=O)[O-])ccc(c34)C2=O)cc1	2	·	-9	15	2	-1	·
COc1cc(CN2CCNC(=O)C2CC(=O)N(C)CCCN2CCOCC2)cc(OC)c1 (stereo not drawn)	-2	-3	-3	-4	22	-3	·
Cc1[nH]n(-c2ccccc2)c(=O)c1N=Nc1ccc(C(=O)O)cc1	2	1	0	0	-5	-4	·
CCCc1ccc(OC(=O)c2cccs2)cc1	-5	0	-6	-7	43*	-3	28	ATG4B conf=70*
CCc1nc(SCC(=O)OC)c2c3c(sc2n1)COC(C)(C)C3	1	-2	-19	-4	-7	-3	·
CN(C)/C=C(\C=O)c1ccc(Cl)cc1Cl	-6	-4	-1	3	-1	-1	·
Clc1cccc(-c2nc(NCc3cccnc3)c3ccccc3n2)c1	-1	-6	-10	-3	64*	-3	70*
CCN(CC)c1ccc(/C=N\NC(=O)c2cccc3cc[nH]c23)cc1	-4	-3	-6	0	-2	-2	·
Cc1cccc(N2CCN(C(=O)C3CCN(c4ncnc5c4nc4n5CCCCC4)CC3)CC2)c1C	-2	-1	-11	1	63*	-3	78*
O=C(O)Cc1sc(Nc2cccc3ccccc23)nc1-c1ccc(Cl)cc1	3	-7	-15	8	-4	-1	·
COC(=O)[C@H]1CN(C(=O)c2ccccc2)C(=O)N1	1	5	-17	-4	-19	0	·
Cc1ccccc1CSCC(=O)Nc1ccccc1-c1ccccc1	-2	-3	-6	1	51*	-1	59*
COC(=O)c1ccc(CN2CCN(CCc3ccccc3)C(CCO)C2)cc1 (stereo not drawn)	-1	-2	4	-6	7	-5	·
O=C(N/N=C1\CC2CC=CC12)c1ccc(Br)cc1 (stereo not drawn)	-1	0	-1	-4	-15	-3	·
